Reference: ChEMBL document CHEMBL1140435, “Synthesis and evaluation of cyclic secondary amine substituted phenyl and benzyl nitrofuranyl amides as novel antituberculosis agents” (J Med Chem, 2005)
Values after ≈ are worked out from the molar mass of the structure shown.

Assays:
[1] = test system: Mycobacterium tuberculosis; test: Activity against Mycobacterium tuberculosis H37Rv; assay type: functional
[2] = Oral bioavailability in female C57BL/6 mice administered with 300 mg/kg, po; assay type: ADME, organism-based; details: C57BL/6, mouse, in vivo
In short: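 Graded Low (BF 1–20), Medium (21–80) or High (>80). Serum was serially diluted with naive mouse serum and added to H37Rv at 10^4 CFU/well, then incubated at 35 °C. Wells scored positive if OD600 was <50% of the untreated control.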

Mus musculus = test: Maximum concentration in female C57BL/6 mice administered with 300 mg/kg, po; assay type: ADME, organism-based; parameters: dose 300 mg/kg, route oral; details: in vivo
In short: (§1)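 8–10 week old female C57BL/6 mice given one oral gavage dose, generally 300 mg/kg, below the maximum tolerated dose; HCl salts where possible. Tail-vein bleeds were taken from 3 mice at 20 min, 2, 4 and 8 h, and the serum was collected. Tmax and half-life were read off the concentration–time curve.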

[3] = test system: Mycobacterium tuberculosis; test: Viable number of Mycobacterium tuberculosis colonies in lungs of infected mice after 9 days of administration of 300 mg/kg; assay type: functional, Lung
In short: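 GKO mice infected by low-dose aerosol delivering ~50 bacilli to the lungs. Treatment began 18 days post-infection: 9 daily doses at 300 mg/kg. At day 27 post-infection, lung homogenates were serially diluted onto 7H11 agar and incubated at 37 °C in ambient air for 4 weeks. Result given as Log10 CFU ± SEM and Log10 reduction versus untreated controls.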

[4] = Half life in female C57BL/6 mice administered with 300 mg/kg, po; assay type: ADME, organism-based; parameters: dose 300 mg/kg, route oral; details: C57BL/6, mouse, in vivo; in short: as §1
[5] = Tmax in female C57BL/6 mice administered with 300 mg/kg, po; assay type: ADME, organism-based; parameters: dose 300 mg/kg, route oral; details: C57BL/6, mouse, in vivo
In short: as §1, with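 “collected. […]” for “collected.”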

Compound | MIC50 [1] [µg/mL] | other results
O=C(Nc1cccc(N2CCN(Cc3ccccc3)CC2)c1)c1ccc([N+](=O)[O-])o1 | 12.5 (≈ 30.8 µM) | –
CN1CCN(c2ccc(CNC(=O)c3ccc([N+](=O)[O-])o3)cc2)CC1 | 0.2 (≈ 0.581 µM) | –
O=C(NCc1ccc(N2CCOCC2)cc1)c1ccc([N+](=O)[O-])o1 | 0.2 (≈ 0.604 µM) | bioavailability [2]: 21%; Cmax (Mus musculus): 3000 ng/mL
O=C(Nc1cccc(N2CCC(Cc3ccccc3)CC2)c1)c1ccc([N+](=O)[O-])o1 | 12.5 (≈ 30.8 µM) | –
O=C(NCc1ccc(N2CCN(Cc3ccccc3)CC2)cc1)c1ccc([N+](=O)[O-])o1 | 0.0125 (≈ 0.0297 µM) | Log10 cfu [3]: 7.92
O=C(NCc1cccc(N2CCN(Cc3ccccc3)CC2)c1)c1ccc([N+](=O)[O-])o1 | 0.1 (≈ 0.238 µM) | –
CN1CCN(c2cccc(NC(=O)c3ccc([N+](=O)[O-])o3)c2)CC1 | 12.5 (≈ 37.8 µM) | –
CN(C)c1ccc(CNC(=O)c2ccc([N+](=O)[O-])o2)cc1 | 0.1 (≈ 0.346 µM) | Log10 cfu [3]: 7.46
O=C(Nc1ccc(N2CCC(Cc3ccccc3)CC2)cc1)c1ccc([N+](=O)[O-])o1 | 3.13 (≈ 7.72 µM) | –
CN1CCN(c2cccc(CNC(=O)c3ccc([N+](=O)[O-])o3)c2)CC1 | 3.12 (≈ 9.07 µM) | –
CN1CCN(c2ccc(NC(=O)c3ccc([N+](=O)[O-])o3)cc2)CC1 | 12.5 (≈ 37.8 µM) | –
O=C(Nc1ccc(N2CCN(c3ccccn3)CC2)cc1)c1ccc([N+](=O)[O-])o1 | 0.4 (≈ 1.02 µM) | –
O=C(Nc1ccc(N2CCN(Cc3ccccc3)CC2)cc1)c1ccc([N+](=O)[O-])o1 | 0.8 (≈ 1.97 µM) | –
O=C(NCc1ccc(N2CCC(Cc3ccccc3)CC2)c(F)c1)c1ccc([N+](=O)[O-])o1 | 0.2 (≈ 0.457 µM) | –
O=C(NCc1ccc(N2CCSCC2)cc1)c1ccc([N+](=O)[O-])o1 | 0.1 (≈ 0.288 µM) | bioavailability [2]: 1%; Cmax (Mus musculus): 820 ng/mL; Log10 cfu [3]: 7.53
CN1CCN(/N=C\c2ccc(CNC(=O)c3ccc([N+](=O)[O-])o3)cc2)CC1 | 0.4 (≈ 1.08 µM) | –
O=C(NCc1ccc(N2CCS(=O)(=O)CC2)cc1)c1ccc([N+](=O)[O-])o1 | 12.2 (≈ 32.3 µM) | –

Compound | MIC50 [1] [µg/mL] | other results
O=C(NCc1ccc(N2CC[S+]([O-])CC2)cc1)c1ccc([N+](=O)[O-])o1 | 3.13 (≈ 8.61 µM) | –
O=C(NCc1ccc(N2CCSCC2)c(F)c1)c1ccc([N+](=O)[O-])o1 | 0.8 (≈ 2.19 µM) | –
CN1CCN(c2ccc(CNC(=O)c3ccc([N+](=O)[O-])o3)cc2F)CC1 | 0.8 (≈ 2.21 µM) | –
O=C(Nc1cccc(N2CCN(c3ccccn3)CC2)c1)c1ccc([N+](=O)[O-])o1 | 3.13 (≈ 7.96 µM) | –
O=C(NCc1ccc(N2CCC(Cc3ccccc3)CC2)cc1)c1ccc([N+](=O)[O-])o1 | 0.8 (≈ 1.91 µM) | –
O=C(Nc1cccc(N2CCOCC2)c1)c1ccc([N+](=O)[O-])o1 | 3.13 (≈ 9.86 µM) | –
O=C(Nc1ccc(N2CCOCC2)cc1)c1ccc([N+](=O)[O-])o1 | 3.13 (≈ 9.86 µM) | –
O=C(NCc1cccc(N2CCC(Cc3ccccc3)CC2)c1)c1ccc([N+](=O)[O-])o1 | 1.56 (≈ 3.72 µM) | –
O=C(NCc1ccc(N2CCN(CC3CC3)CC2)cc1)c1ccc([N+](=O)[O-])o1 | 0.05 (≈ 0.13 µM) | –
O=C(NCc1ccc(N2CCN(Cc3ccccc3)CC2)c(F)c1)c1ccc([N+](=O)[O-])o1 | 0.025 (≈ 0.057 µM) | bioavailability [2]: 21%; Cmax (Mus musculus): 1640 ng/mL; Log10 cfu [3]: 7.65
O=C(NCc1ccc(N2CCOCC2)c(F)c1)c1ccc([N+](=O)[O-])o1 | 0.4 (≈ 1.15 µM) | –
Cl.O=C(NCc1cccc(N2CCN(Cc3ccccc3)CC2)c1)c1ccc([N+](=O)[O-])o1 | – | bioavailability [2]: 21%; half-life [4]: 78 min; Cmax (Mus musculus): 1640 ng/mL; Tmax [5]: 30 min
CN1CCN(c2ccc(CNC(=O)c3ccc([N+](=O)[O-])o3)cc2F)CC1.Cl | – | Tmax [5]: 30 min
CN(C)c1ccc(CNC(=O)c2ccc([N+](=O)[O-])o2)cc1.Cl | – | Tmax [5]: 30 min
Cl.O=C(NCc1ccc(N2CCN(Cc3ccccc3)CC2)cc1)c1ccc([N+](=O)[O-])o1 | – | bioavailability [2]: > 80%; half-life [4]: 66 min; Cmax (Mus musculus): 2240 ng/mL; Tmax [5]: 30 min
Cl.O=C(NCc1ccc(N2CCN(CC3CC3)CC2)cc1)c1ccc([N+](=O)[O-])o1 | – | Tmax [5]: 30 min
NNC(=O)c1ccncc1 [ISONIAZID] | – | bioavailability [2]: > 80%; Cmax (Mus musculus): > 38400 ng/mL; Log10 cfu [3]: 3.88
